# Assay outcomes as filed in PubChem BioAssay.
# KCNK9 block – inhibitors of human KCNK9 two-pore domain potassium channel; 310,000 compounds, 1.2% hits; B-score at 10 µM; Q9NPC2; HEK293 KCNK9, FluxOR thallium flux fluorescence; hits give low values;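 active = ratio B-score over 3 SD below the library mean, with starting fluorescence within 5 SD of its mean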;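 also: negative B-score means less thallium flux so channel inhibition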
# KCNQ1 act – human KCNQ1 channel potentiation or activation; CHO-K1 KCNQ1, thallium flux FluxOR fluorescence; hits give high values; 310,000 compounds, 0.35% hits; B-score at 10 µM;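 active = fluorescence ratio B-score, a plate-corrected score, at least three library SD, with initial intensity B-score within 5 SD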
#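 Schedule – 37 °C overnight plating, 90-min dark dye load, 20-min compound pretreatment · System – stable KCNQ1 CHO-K1 line · Probe or stimulus – thallium- and potassium-containing depolarizing buffer · Measured by – kinetic FluxOR fluorescence, 10 s baseline plus 110 s post-stimulus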
# Kir21 inh – Kir2.1 (mouse) channel inhibition; HEK293-Kir2.1, FluxOR thallium flux fluorescence; hits give low values; AID 1672; 310,000 compounds, 0.85% hits; P35561; B-score at 10 µM;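 active = fluorescence ratio B-score at or below minus 3 SD of library scores, with starting-brightness B-score within 2 SD, cut at about -4.2 in these data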;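 also: channel flux triggered by added potassium and thallium sulfate stimulus; B-score of peak minus minimum fluorescence over baseline after thallium stimulus; more negative B-score means stronger Kir2.1 block with less thallium influx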
# KCNK3 inh – human KCNK3 channel inhibition, primary screen. O14649. CHO-KCNK3 thallium flux, FluxOR fluorescence; hits give low values. B-score at 10 µM. 340,000 compounds, 0.84% hits;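 active = B-score under library mean minus 4 SD, starting fluorescence ratio at most library mean plus 5 SD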;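 also: more negative B-score means stronger inhibition of thallium flux through KCNK3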
# KCNQ1 inh – inhibitors of human KCNQ1 potassium channel; CHO-K1 KCNQ1, FluxOR thallium flux fluorescence; hits give high values; B-score at 10 µM; 310,000 compounds, 1.3% hits;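 active = compounds whose thallium flux B-score, printed positive for inhibition, exceeds three library SD while starting fluorescence stays within three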;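 also: channel opened by potassium depolarization with thallium stimulus after 20 min compound exposure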
# hERG rescue – shields human hERG channel from block by proarrhythmic agents; Q12809; AID 1511; CHO-hERG, FluxOR thallium flux, dofetilide IC70 present; activation (rescue from dofetilide block), less the hit threshold, % at 10 µM; 310,000 compounds, 0.51% hits;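 active = activation above the mean of controls blocked by dofetilide plus 5 SD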;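 also: thallium influx through hERG after potassium depolarization seen as dye fluorescence rise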
# Target sequence (Q12809 whole entry, looked up): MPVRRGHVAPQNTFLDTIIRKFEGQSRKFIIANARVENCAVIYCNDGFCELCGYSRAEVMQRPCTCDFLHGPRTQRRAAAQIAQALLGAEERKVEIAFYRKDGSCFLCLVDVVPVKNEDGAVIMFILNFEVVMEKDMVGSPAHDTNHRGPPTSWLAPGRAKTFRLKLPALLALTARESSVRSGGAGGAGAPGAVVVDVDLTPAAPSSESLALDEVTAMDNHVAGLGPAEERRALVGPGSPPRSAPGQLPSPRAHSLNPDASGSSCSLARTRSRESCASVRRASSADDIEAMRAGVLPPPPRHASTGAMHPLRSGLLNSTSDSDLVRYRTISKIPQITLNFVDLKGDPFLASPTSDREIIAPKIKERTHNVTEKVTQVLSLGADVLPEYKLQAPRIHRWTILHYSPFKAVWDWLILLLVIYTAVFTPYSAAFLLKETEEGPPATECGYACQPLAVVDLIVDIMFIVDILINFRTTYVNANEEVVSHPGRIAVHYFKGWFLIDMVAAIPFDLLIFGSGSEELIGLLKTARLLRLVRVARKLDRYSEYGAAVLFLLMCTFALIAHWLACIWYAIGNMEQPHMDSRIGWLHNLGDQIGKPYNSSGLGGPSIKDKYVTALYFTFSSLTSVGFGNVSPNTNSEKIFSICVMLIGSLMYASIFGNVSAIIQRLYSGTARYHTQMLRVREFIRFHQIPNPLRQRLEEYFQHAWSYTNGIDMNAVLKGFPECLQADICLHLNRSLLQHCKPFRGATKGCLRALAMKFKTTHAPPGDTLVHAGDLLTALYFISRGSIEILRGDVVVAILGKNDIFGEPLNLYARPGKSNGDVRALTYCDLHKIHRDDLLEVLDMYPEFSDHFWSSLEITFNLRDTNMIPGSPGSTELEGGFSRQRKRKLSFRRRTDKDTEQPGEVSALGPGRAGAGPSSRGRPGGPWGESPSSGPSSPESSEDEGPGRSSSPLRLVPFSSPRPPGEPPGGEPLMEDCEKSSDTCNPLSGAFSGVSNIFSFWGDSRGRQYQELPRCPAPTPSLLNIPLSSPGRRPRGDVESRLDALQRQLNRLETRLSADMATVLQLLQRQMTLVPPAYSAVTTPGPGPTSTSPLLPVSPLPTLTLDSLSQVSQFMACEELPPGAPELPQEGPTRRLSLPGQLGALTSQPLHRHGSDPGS
# A number is an active result; 0 = inactive; - = no result shown. A selection: hits, their analogues and other compounds. The true share with any hit is near 3.7%.
SMILES,KCNK9 block,KCNQ1 act,Kir21 inh,KCNK3 inh,KCNQ1 inh,hERG rescue
COc1ccc(-c2noc(CCCCC(=O)N3CCN(c4cc(C)ccc4C)CC3)n2)cc1,-,-,-,-11.2,-,-
CC[C@@]12C(=O)N(c3cccc(F)c3)C(=O)N1[C@H](c1ccc(Br)cc1)[C@@H]1C(=O)N(C(C)(C)C)C(=O)[C@@H]12,0,0,0,0,0,0
COc1ccc(CC(=O)Nc2ccc(C)c(S(=O)(=O)N3CCCCCC3)c2)cc1,-,-,-,0,-,-
CCOc1ccc(N2C(=O)CC(NC3CCN(C(=O)c4cccs4)CC3)C2=O)cc1 (stereo not drawn),0,0,0,0,0,0
O=C(CN1C(=O)NC2(CCCC2)C1=O)OCc1cc(=O)n2cc(Br)ccc2n1,0,0,0,0,0,0
COc1cc(OC)cc(-c2nnc(Nc3nc4c(F)cccc4s3)o2)c1,0,22,0,0,0,5.9
CN(C)CCN(Cc1ccccc1)S(=O)(=O)c1ccc2c(c1)n(C)c(=O)c(=O)n2C,-7,0,0,0,0,0
Cc1ccc(C(OCC(O)CNCc2ccc(F)cc2)c2ccccc2)cc1 (stereo not drawn),0,0,-11.6,0,0,0
CCN1CCc2c(sc(NC(=O)c3ccc4ccccc4c3)c2C(N)=O)C1,-6.85,0,0,0,0,0
Cc1cc(Nc2ccc(Cl)cc2)nc(NCc2ccccc2)n1,0,0,-6.99,0,0,0
COCc1ccc(CN2CCC(C(=O)Nc3cccc(-c4cccc(Cl)c4)c3)CC2)o1,0,0,0,0,8,0
Cc1cccc(N2CCN(CC(O)COCc3cccs3)CC2)c1C (stereo not drawn),0,0,0,0,0,0
Fc1cc(Br)ccc1Nc1nc2ccccc2n2nnnc12,0,0,0,0,0,0
CC(C)NC(=O)CSc1nc(Cc2cccs2)nc2ccccc12,0,0,-4.62,0,0,0
CCCc1ccc(-c2ccc(C(=O)O)cc2)nc1,0,0,0,0,0,5.9
CN(CC(=O)NCc1ccccc1)CC(=O)Nc1ccc(Cl)c(C(F)(F)F)c1,-,-,-,-9.4,-,-
CCc1ccc(C(c2ccc(CC)cc2)C(Cl)Cl)cc1,-,-,-,0,-,-
O=C(Nc1ccc(NC(=O)C2CC2)cn1)c1ccccc1,0,0,0,0,0,0
Cn1cnc([N+](=O)[O-])c1S(=O)(=O)c1ccc(Cl)cc1,0,0,-6.8,0,0,0
O=c1c(Cl)c(Cl)cnn1Cc1nnc(-c2ccccc2Br)o1,0,27,0,0,0,0
O=C(NC1CCN(Cc2ccccc2)CC1)c1ccc(Cl)cc1Cl,0,0,-6.53,0,0,0
Cc1cc(N2CCN(c3cccc(C)c3C)CC2)nc(-c2ccccc2)n1,-6.6,0,0,0,0,0
CCN1CCN(c2ccc(S(=O)(=O)N3CCOCC3)cc2NC(=O)C(C)Oc2cccc(Cl)c2)CC1 (stereo not drawn),0,0,0,0,0,0
CC(NC(=O)COC(=O)c1cc(NS(=O)(=O)c2ccc(Cl)c([N+](=O)[O-])c2)ccc1O)C1CC2CCC1C2 (stereo not drawn),0,0,0,0,11,0
Cn1c(CNc2nc(-c3ccccc3)cs2)nnc1SCC(=O)OC1CCCCC1,0,0,-5.36,0,0,0
SMILES,KCNK9 block,KCNQ1 act,Kir21 inh,KCNK3 inh,KCNQ1 inh,hERG rescue
CCn1c(=NC(=O)CN2C(=O)CCC2=O)sc2c(OC)ccc(OC)c21,0,0,0,0,0,0
O=C(NC(=S)Nc1ccc(CN2CCCCC2)cc1)c1cccc(OCc2ccccc2)c1,0,0,0,0,8,0
O=c1c2ccccc2sn1-c1ccccc1,0,0,0,0,0,6.5
CC(=O)C(=Nc1ccc(Cl)cc1Cl)NNc1cccc(Cl)c1,0,0,0,0,10,0
CN(C)C(=O)CN1CCN(C(=O)CCl)CC1,0,0,0,0,0,5.1
N#CC1=C(SCC(=O)NC23CC4CC(CC(C4)C2)C3)NC(=O)C(C#N)C12CCCCC2 (stereo not drawn),0,0,0,0,10,0
O=C(Nc1cccnc1Cl)c1cccnc1Cl,0,0,0,0,0,0
COc1ccc(NC(=O)c2coc(C)c2)cc1,0,0,0,0,0,0
CC1=C(C(=O)Nc2ccccc2)C(c2ccco2)C(C#N)=C(SCc2ccccc2)N1 (stereo not drawn),0,0,0,-,11,0
Cc1nc(NC(=O)CSc2nccn2C)sc1C(=O)N(C)C,0,0,0,0,0,0
OC(CNC1CCCc2ccccc21)COc1ccc2ccccc2c1 (stereo not drawn),0,0,-10,0,0,0
Cn1c(SCC(=O)Nc2nncs2)nnc1C1CC1,0,0,0,0,0,0
COc1cccc(C(=O)N2CCN(Cc3nc(CC4CC4)no3)CC2)c1,0,0,0,0,0,0
Cc1cc(C)c(C)c(S(=O)(=O)N2CCN(c3ncnc4ccccc34)CC2)c1C,-,-,-,-10,-,-
COc1cccc(NC(=O)c2cncs2)c1,0,14,0,0,0,5.0
COc1ccc(CC(=O)NCC2CCCN(Cc3cc(OC)cc(OC)c3)C2)cc1 (stereo not drawn),0,0,0,0,0,0
O=C(NC(Nc1ncc(S(=O)(=O)c2ccc([N+](=O)[O-])cc2)s1)(C(F)(F)F)C(F)(F)F)c1ccc(Cl)cc1,0,0,-6.9,0,0,0
COc1ccccc1CN(C)C(=O)COC(=O)c1c(C)noc1C,-,-,-,0,-,-
N#CCCN(Cc1cccnc1)C(=S)NC(=O)c1ccccc1,-,-,-,0,-,-
CCc1cc(-c2n[nH]c(=S)n2C(C)c2ccccc2)cs1 (stereo not drawn),0,0,-7.77,0,0,0
O=C(NC(=O)N1CCCCCC1)c1ccc(Cl)cc1,0,0,0,0,0,0
C=CCc1ccc(OCCCCOc2ccc(C(=O)O)cc2)c(OC)c1,0,0,0,0,0,0
CCN(CC(=O)Nc1ccccc1OC)C(=O)c1cc(-c2ccccc2)nn1-c1ccccc1,0,0,0,0,7,0
Cc1cccc(C(=O)NCCC(=O)N2CCc3ccccc3C2)c1,-,-,-,0,-,-
Cc1ccc(/C=C2\CCC3=C2OC(N)=C(C#N)C3c2ccc(C)cc2)cc1 (stereo not drawn),0,0,0,0,0,0
SMILES,KCNK9 block,KCNQ1 act,Kir21 inh,KCNK3 inh,KCNQ1 inh,hERG rescue
O=C(OCC(=O)N1CCOCC1)c1ccc(Cl)cc1[N+](=O)[O-],0,0,0,0,0,0
CN(C)c1ccc(C=c2c3ccccc3n3c2cc(-c2ccc(Cl)cc2)[n+]3C)cc1,-,-,-,-11.7,-,-
O=C(C1=C[C@H](c2csc3ccccc23)C[C@H](OCc2ccc(CO)cc2)O1)N1CCCCCCC1,0,0,0,-,0,0
CCOC(=O)c1cc(-c2ccc(Cl)cc2)nc2c1c(=O)[nH]c(=O)n2CCOC,0,0,0,0,0,0
COc1ccc(-c2cc(C(F)(F)F)n3ncc(C(=O)NCc4ccco4)c3n2)cc1,0,0,0,0,0,0
CC(=O)Oc1ccccc1C(=O)Nc1ccccc1C(=O)N1CCCCC1,0,0,0,0,0,0
COc1ccc2cc(CO)n(C)c2c1,-,-,-,0,-,-
